Rows were chosen to be rich in hits. Some 1.8% of all compounds tested hit in one or more screens of this group.
M5 PAM: positive allosteric modulators of human muscarinic M5 receptor. P08912. CHO-K1 hM5, Fluo-8 calcium, ACh EC20 PAM; 0% = ACh EC20, 100% = ACh EC100. activation, % at 3 µM. 360,000 tested, 0.3% active. AID 624038;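 active means activation above the run cutoff, the mean activation of all test compounds plus 3 SD, cut at about 18% in these data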
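System – CHO-K1 hM5 cells · Compound – 3 µM, single dose · Incubation – compound preincubation 140 s before EC20 acetylcholine addition · Technique – Fluo-8 calcium fluorescence · Measure – Max/basal fluorescence ratio as % of EC20–EC100 ACh window · Benchmarks – low control EC20 acetylcholine (0%), high control EC100 acetylcholine (100%) · Replication – singlicate, one well per test compound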
CHRM4 PAM: potentiates acetylcholine response at human M4 receptor | CHO-K1 hM4/Gqi5, Fluo-8 calcium fluorescence, ACh EC20; 0% = ACh EC20, 100% = maximal ACh | activation, % at 3 µM | 360,000 tested, 0.4% active | AID 624126;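 active means activation above its plate's cutoff, the mean activation of sample wells plus 3 SD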
Target sequence (P08173 whole entry, looked up): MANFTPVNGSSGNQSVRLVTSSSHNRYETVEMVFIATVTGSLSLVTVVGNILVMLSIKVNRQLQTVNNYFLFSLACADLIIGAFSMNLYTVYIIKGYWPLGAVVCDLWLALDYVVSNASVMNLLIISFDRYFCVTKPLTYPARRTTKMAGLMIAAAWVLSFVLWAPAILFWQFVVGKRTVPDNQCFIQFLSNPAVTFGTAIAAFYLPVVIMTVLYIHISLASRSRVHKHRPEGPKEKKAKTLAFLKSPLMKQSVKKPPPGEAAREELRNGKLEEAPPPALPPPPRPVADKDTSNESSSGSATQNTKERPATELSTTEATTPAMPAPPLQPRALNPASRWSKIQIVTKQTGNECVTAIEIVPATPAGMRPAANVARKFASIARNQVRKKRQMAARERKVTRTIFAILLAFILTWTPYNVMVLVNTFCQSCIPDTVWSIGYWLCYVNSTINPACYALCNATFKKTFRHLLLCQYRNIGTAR
M5 ag: agonists of human muscarinic M5 receptor (CHRM5); P08912; activation, % at 3 µM; AID 624037; 360,000 tested, 0.19% active; CHO-K1 hM5 cells, Fluo-8 calcium fluorescence; 0% DMSO wells, 100% maximal acetylcholine response;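 active means activation above the run's mean over test compounds plus 3 SD, cut at about 23% in these data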;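 further: signal is peak over basal fluorescence ratio across the kinetic read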
CHRM4 agonist: CHRM4 agonism in calcium assay; P08173; CHO-K1 hM4/Gqi5, Fluo-8 calcium fluorescence; vehicle 0%, full acetylcholine response 100%; activation, % at 3 µM; 360,000 tested, 0.14% active;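 active means activation above the run mean over all test wells plus 3 SD, cut at about 32% in these data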;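 further: peak over basal fluorescence ratio per well then scaled between controls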
M4 antag: CHRM4 antagonism in calcium assay. AID 624125. inhibition, % at 3 µM. 360,000 tested, 0.73% active. CHO-hM4 cells, ACh EC80, Fluo-8 calcium fluorescence. P08173;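 active means inhibition above its plate's cutoff, the mean inhibition of sample wells plus 3 SD, cut at about 27% in these data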
M5 antag: blocks acetylcholine activation of human M5 receptor | inhibition, % at 3 µM | CHO-hM5 cells, Fluo-8 calcium fluorescence, ACh EC80 | P08912 | 360,000 tested, 0.59% active;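 active means inhibition above a per-plate cutoff, the mean of that plate's test compounds plus 3 SD, cut at about 27% in these data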
Large screens that a line does not name were inactive; ! = not confirmed by another sample.

C=CCn1c(O)c(C=NC2CCN(Cc3ccccc3)CC2)c(=O)[nH]c1=O	CHRM4 PAM 12
O=c1[nH]c(=S)[nH]c(O)c1N=Nc1cc(S(=O)(=O)Nc2ccc(Cl)cc2)ccc1Cl	none
C[N+]1(C)C2CCC1CC(OC(=O)C(CO)c1ccccc1)C2 (stereo unspecified)	M4 antag 98.4, M5 antag 98.7
CN1C2CCC1CC(OC(=O)c1ccc(Cl)cc1)(C(=O)O)C2 (stereo unspecified)	CHRM4 PAM 29
CCOC(=O)[C@]12Cc3cc(Cl)ccc3[C@H]1N(CC(=O)OC)C(=O)c1ccccc12	none
N=c1sccn1Cc1ccccc1F	none
Cc1nc2ccccc2c(=O)n1-c1ccc(Cl)cc1[N+](=O)[O-]	none
CN(C)c1ccc(-[n+]2c(-c3ccccc3)cc(-c3ccccc3)cc2-c2ccccc2)cc1	M4 antag 56, M5 antag 78
CCCCCCCCCCCCCCCC[N+](C)(C)C	M4 antag 29.9, M5 antag 38.3
Cc1ccc(-c2cc(-c3ccc(C)cc3)[n+](-c3ccccc3)c(-c3ccc(C)cc3)c2)cc1	M4 antag 65, M5 antag 31
CCN(CC)CCCOC(=O)C(OC(C)C)(c1ccccc1)c1ccccc1	M4 antag 82.8, M5 antag 97.8
O=[N+]([O-])c1cc(Cl)c(O)c(-[n+]2c(-c3ccccc3)cc(-c3ccccc3)cc2-c2ccccc2)c1	none
Fc1ccc(C(OCCN2CCN(CCCc3ccccc3)CC2)c2ccc(F)cc2)cc1	none
CCCCCC[N+](=O)[O-]	none
O=C(CCC(=O)N1C[C@H]2C[C@@H](C1)c1cccc(=O)n1C2)NCc1ccccc1	none
O=[N+]([O-])c1oc2ccc3ccccc3c2c1CCO	none
CC12C=CC(=O)CC1CCC1C2CCC2(C)C(O)C(O)CC12 (stereo unspecified)	M5 antag 35
CCOC(=O)[C@]12Cc3cc(Cl)ccc3[C@H]1N(C1CCCCC1)C(=O)c1ccccc12	M5 ag 23.9, M4 antag 29.6
CCCC(CCC)C(=O)OC[N+](C)(C)CCOC(=O)C(O)(c1ccccc1)C1CCCC1 (stereo unspecified)	M4 antag 97.0, M5 antag 98.9
N#Cc1ccc(/C=C/C(=O)O)cc1	none
CC(=O)c1ccc(-c2ccccc2)cc1	none
C#CC[N+]1(C)[C@@H]2CC(OC(=O)C(CO)c3ccccc3)C[C@H]1C(O)C2 (stereo partly specified)	M4 antag 98.2, M5 antag 98.2
O=[N+]([O-])NC1=NCN(Cc2ccco2)CN1Cc1ccco1	M5 PAM 19
CC1(C)CN=C(Nc2ccc(F)c(Cl)c2)S1	CHRM4 agonist 35
CCOc1ccc(C(=O)OC2CC3CCC(C2)N3C)cc1 (stereo unspecified)	none
CCC(C(=O)N1C[C@H]2C[C@@H](C1)c1cccc(=O)n1C2)c1ccccc1 (stereo partly specified)	none
N=C1c2ccccc2CN1CC(=O)c1ccccc1	none
O=C(C[N+]12CCC(CC1)C(OC(=O)c1ccccc1)C2)c1ccc([N+](=O)[O-])cc1 (stereo unspecified)	none
N[C@@H](Cc1ccccc1)C(=O)N1C[C@H]2C[C@@H](C1)c1cccc(=O)n1C2	M4 antag 92
C[N+](C)(C)CC#CCN1CCCC1=O	M5 ag 99.0, CHRM4 agonist 107.4, M4 antag 95.4, M5 antag 97.8
CC(=O)Nc1cccc([As](=O)(c2cccc(NC(C)=O)c2)c2cccc(NC(C)=O)c2)c1	none
O=c1[nH]c(O)c(C=Nc2ccc(Cl)c(C(F)(F)F)c2)c(=O)[nH]1	M4 antag 34.1, M5 antag 37.8
CCOC(=O)[C@]12Cc3ccccc3[C@H]1N(CCC(=O)OC)C(=O)c1cc(OC)ccc12	none
Cc1ccc(CN2CCN(Cc3ccccc3F)CC2)cc1	M5 PAM 26
NC(Cc1ccccc1)Cc1ccccc1	none
CCOC(=O)C1SC2(C(F)(F)F)CC1(O)c1c(C)cc(C)nc1O2 (stereo unspecified)	CHRM4 PAM 45
CCOC(=O)[C@]12Cc3cc4ccccc4cc3[C@H]1N(Cc1ccccc1)C(=O)c1cc(OC)ccc12	none
O=C(Nc1ccc(Cl)cc1)OC1CN2CCC1CC2 (stereo unspecified)	M5 antag 31.2
Cc1cc(Cl)ccc1C(=O)C1CCCN(C2CCSCC2)C1 (stereo unspecified)	M4 antag 33
CCC(CO)(C(=O)OC1C[N+]2(C)CCC1CC2)c1ccccc1 (stereo unspecified)	M4 antag 98.5, M5 antag 98.9
CCOC(=O)c1cccc(-[n+]2c(-c3ccccc3)cc(-c3ccccc3)cc2-c2ccccc2)c1	M4 antag 27
Cn1nnc(CC[N+](C)(C)C)n1	M5 ag 76, M5 antag 65
Cc1cccc(C)c1-n1nnnc1C(C1CC1)N1CCC2(CC1)C(=O)NCN2c1ccccc1 (stereo unspecified)	none
CCC(=NCc1cccnc1)c1c(O)n(-c2ccc(Cl)cc2)c(=O)[nH]c1=O	none
CCOP(=S)(OCC)Oc1nc(Cl)c(Cl)cc1Cl	none
CC(Oc1ccc(-c2ccccc2)cc1)C(=O)O (stereo unspecified)	M5 PAM 18
CCCCCN1C(=O)c2cc(OC)ccc2[C@@]2(C(=O)OCC)Cc3cc(Cl)ccc3[C@@H]12	none
NC1C2CN3CCN(C2)CC1(c1ccccc1)C3 (stereo unspecified)	none
CC(=NCCC(c1ccccc1)c1ccccc1)c1c(O)n(C)c(=O)n(C)c1=O	none
CN1C(=O)C(Cc2cccc3ccccc23)C(=O)N(C)C1=O	none
O=C1CN=C(c2cc([N+](=O)[O-])ccc2Cl)c2cc([N+](=O)[O-])ccc2N1	CHRM4 PAM 13.7
COC(=O)C1=C(c2ccc(F)cc2OCc2ccccc2)C[C@@H]2CC[C@H]1N2C(=O)NCc1ccccc1OC	M4 antag 32.8
Cn1cc(C(=O)c2ccccc2)c2ccccc21	M5 ag 30.8
COC(=O)C1=C(c2ccccc2)C[C@@H]2CC[C@H]1N2C(=O)NCc1ccc(F)cc1	M4 antag 46.8
COc1ccc2[nH]c(C)c(CCNCc3cc(OC)c(OC)c(OC)c3)c2c1	none
